# Test results as given in ChEMBL document CHEMBL5032492, “Aminoalkoxycarbonyloxymethyl Ether Prodrugs with a pH-Triggered Release Mechanism: A Case Study Improving the Solubility, Bioavailability, and Efficacy of Antimalarial 4(1H)-Quinolones with Single Dose Cures” (J Med Chem, 2021).
# How the values were obtained:
# [1] = Clearance in BALB/c mouse at 10 mg/kg, po; type: ADME, organism-based; settings: in vivo
# Procedure, shortened: (§1)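 Single oral dose in mice, formulated in 0.5% aqueous HEC; doses of 3, 10 or 50 mg/kg. The parent 4(1H)-quinolone was quantified in plasma over time after dosing, with a lower limit of quantification of 1 nM. PK parameters were derived from the plasma concentration profiles.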
# [2] = Solubility of the compound in 0.5% hydroxyethylcellulose
# [3] = Toxicity in BALB/c mouse infected with blood stage Plasmodium berghei assessed as death at 1 mg/kg, po administered as single dose starting from day 3 post infection and measured on day 13; type: organism-based; settings: in vivo, 240 h, time 10 day
# Procedure, shortened: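 Female BALB/c mice (4–6 weeks, about 18 g), five per group, infected intraperitoneally with P. berghei (GFP)-parasitized erythrocytes. Given one oral dose on day 3 PI in 0.5% aqueous HEC, freshly solubilized about 1 min before dosing. Tail-vein parasitemia read by flow cytometry and Giemsa smears every third day through day 30. Untreated animals served as controls.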
# Plasmodium berghei [4] = assay: (§2) In vivo antimalarial activity against blood stage Plasmodium berghei transfected with GFP infected in BALB/c mouse assessed as supression of parasitemia at 0.1 mg/kg, po administered as single dose on 3 days post infection and measured on day 6 by Giemsa staining based flow cytometric analysis relative to control; type: functional; settings: time 3 day
# Procedure, shortened: (§3)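 Female BALB/c mice, 4–6 weeks old, five per dose group, were infected intraperitoneally with 2 × 10^6 P. berghei-GFP-infected red cells. Each received one oral dose on day 3 PI in 0.5% aqueous HEC; doses ranged 0.01–10 mg/kg. Parasitemia was measured from tail blood by flow cytometry and Giemsa smears. Percent suppression on day 6 PI was calculated versus untreated infected controls, with Welch-corrected unpaired t test.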
# Plasmodium berghei [5] = assay: as §2, with “0.01” for “0.1”; type: functional; settings: time 3 day; procedure, shortened: as §3
# [6] = Clearance in BALB/c mouse at 3 mg/kg, po; type: ADME, organism-based; settings: in vivo; procedure, shortened: as §1
# Plasmodium berghei [7] = assay: as §2, with “0.03” for “0.1”; type: functional; settings: time 3 day; procedure, shortened: as §3
# Plasmodium berghei [8] = assay: as §2, with “1” for “0.1”, “13” for “6”; type: functional; settings: time 10 day
# Procedure, shortened: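 Female BALB/c mice, five per group, were infected with P. berghei-GFP-infected erythrocytes intraperitoneally. Each received a single oral dose of 1 mg/kg in 0.5% aqueous HEC on day 3 PI. Tail-blood parasitemia was followed by flow cytometry and Giemsa smears at 3-day intervals through day 30. Suppression on day 13 PI was calculated relative to untreated infected controls.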
# Plasmodium berghei [9] = assay: as §2, with “10” for “0.1”; type: functional; settings: time 3 day; procedure, shortened: as §3
# Plasmodium berghei [10] = assay: as §2, with “0.3” for “0.1”; type: functional; settings: time 3 day; procedure, shortened: as §3
# Plasmodium berghei [11] = assay: as §2, with “1” for “0.1”; type: functional; settings: time 3 day; procedure, shortened: as §3
# [12] = AUC (0 to 24 hrs) in BALB/c mouse at 3 mg/kg, po; type: ADME, organism-based; parameters: time < 24 hr, route oral, dose 3 mg/kg; settings: in vivo; procedure, shortened: as §1
# [13] = AUC (0 to 24 hrs) in BALB/c mouse at 10 mg/kg, po; type: ADME, organism-based; parameters: time < 24 hr, route oral, dose 10 mg/kg; settings: in vivo; procedure, shortened: as §1
# Plasmodium berghei [14] = assay: as §2, with “3” for “0.1”; type: functional; settings: time 3 day; procedure, shortened: as §3
# Plasmodium berghei [15] = assay: as §2, with “at 10” for “at 0.1”, “administered once daily starting from day” for “administered as single dose on”, “3 to 5” for “3 days”, “measured at” for “measured on”; type: functional
# Procedure, shortened: (§4)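 Female BALB/c mice, 4–6 weeks old, five per group, were infected intraperitoneally with 2 × 10^6 P. berghei-GFP-infected red cells. Oral doses of 10 or 50 mg/kg in 0.5% aqueous HEC were given once daily on days 3–5 PI; prodrugs were suspended about 1 min before dosing. Parasitemia was measured by flow cytometry and Giemsa smears. Day-6 percent suppression was calculated versus untreated controls, with Welch-corrected t test.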
# Plasmodium berghei [16] = assay: as §2, with “10” for “0.1”, “thrice daily started from” for “as single dose on”; type: functional; settings: time 3 day
# [17] = Aqueous solubility of compound at pH 7.4; type: physicochemical; settings: buffer
# Plasmodium falciparum [18] = assay: (§5) Antimalarial activity against chloroquine, pyrimethamine, mefloquine and atovaquone- resistant Plasmodium falciparum TM90-C2B infected in human erythrocytes assessed as reduction in parasite growth incubated for 48 hrs followed by addition of [3H]-hypoxanthine and measured after 24 hrs by Topcount liquid scintillation counting method; type: functional, organism-based; settings: Erythrocyte
# Plasmodium falciparum [19] = assay: as §5, with “chloroquine” for “chloroquine, pyrimethamine, mefloquine”, “pyrimethamine” for “atovaquone-”, “W2” for “TM90-C2B”; type: functional, organism-based; settings: W2, Erythrocyte
# [20] = Aqueous solubility of compound at pH 2.4; settings: buffer
# [21] = Toxicity in BALB/c mouse infected with blood stage Plasmodium berghei assessed as weight loss at up to at 50 mg/kg, po administered once daily starting from day 3 to 5 post infection and measured on day 6; type: organism-based; settings: in vivo
# Procedure, shortened: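 P. berghei-infected BALB/c mice were dosed orally once daily on days 3–5 PI in 0.5% aqueous HEC, at doses up to 50 mg/kg. Body weight of treated animals was monitored for loss.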
# Plasmodium berghei [22] = assay: as §2, with “at 50” for “at 0.1”, “administered once daily starting from day” for “administered as single dose on”, “3 to 5” for “3 days”, “measured at” for “measured on”; type: functional; procedure, shortened: as §4
# [23] = Volume of distribution in BALB/c mouse at 50 mg/kg, po; type: ADME, organism-based; settings: in vivo; procedure, shortened: as §1
# [24] = Tmax in BALB/c mouse at 50 mg/kg, po; type: ADME, organism-based; settings: in vivo; procedure, shortened: as §1
# [25] = Clearance in BALB/c mouse at 50 mg/kg, po; type: ADME, organism-based; settings: in vivo; procedure, shortened: as §1
# [26] = AUC (0 to 24 hrs) in BALB/c mouse at 50 mg/kg, po; type: ADME, organism-based; parameters: time < 24 hr, route oral, dose 50 mg/kg; settings: in vivo; procedure, shortened: as §1
# [27] = Apparent half life in BALB/c mouse at 50 mg/kg, po; type: ADME, organism-based; settings: in vivo, read-out: t1/2(app) (converted); procedure, shortened: as §1
# [28] = Cmax in BALB/c mouse at 50 mg/kg, po; type: ADME, organism-based; parameters: route oral, dose 50 mg/kg; settings: in vivo; procedure, shortened: as §1
compound,measurement,setting,value
CNCCCOC(=O)OCOc1c(-c2ccc(Oc3ccc(OC(F)(F)F)cc3)cc2F)c(C)nc2cc(OC)c(Cl)cc12.Cl,clearance,[1],0.084 L/h/kg
same,solubility,[2],> 5500 µM
same,Activity,[3],Non-Toxic
same,Activity,Plasmodium berghei [4],<1%
same,Activity,Plasmodium berghei [5],<1%
same,clearance,[6],0.054 L/h/kg
same,Activity,Plasmodium berghei [7],<1%
same,Activity,Plasmodium berghei [8],90%
same,Activity,Plasmodium berghei [9],>99%
same,Activity,Plasmodium berghei [10],57%
same,Activity,Plasmodium berghei [11],97%
same,AUC,[12],4818 µmol·min/L
same,AUC,[13],10269 µmol·min/L
same,Activity,Plasmodium berghei [14],>99%
CCN(CC)Cc1cc(Nc2ccnc3cc(Cl)ccc23)ccc1O [AMODIAQUINE],Activity,Plasmodium berghei [15],>99%
same,Activity,Plasmodium berghei [16],>99%
CCOC(=O)Oc1c(-c2ccccc2C)c(C)nc2cc(OC)c(Cl)cc12,solubility,[17],< 1 µM
same,EC50,Plasmodium falciparum [18],0.126 µM
same,EC50,Plasmodium falciparum [19],0.17 µM
COc1cc2nc(C)c(-c3ccccc3C)c(OC(=O)N3CCCC3)c2cc1Cl,EC50,Plasmodium falciparum [18],> 3.55 µM
same,EC50,Plasmodium falciparum [19],> 2.29 µM
CCCSc1ccc2nc(NC(=O)OC)[nH]c2c1 [ALBENDAZOLE],solubility,[17],6.1 µM
same,solubility,[20],100 µM
O=C1C(O)=C([C@H]2CC[C@H](c3ccc(Cl)cc3)CC2)C(=O)c2ccccc21 [ATOVAQUONE],EC50,Plasmodium falciparum [18],18.2 µM
CNCCCOC(=O)OCOc1c(-c2ccccc2C)c(C)nc2cc(OC)c(Cl)cc12.Cl,Activity,Plasmodium berghei [15],52%
same,EC50,Plasmodium falciparum [18],0.17 µM
same,solubility,[2],> 20000 µM
same,Activity,[21],Non-Toxic
same,Activity,Plasmodium berghei [22],72%
same,solubility,[20],> 100 µM
same,EC50,Plasmodium falciparum [19],0.269 µM
CCC(=O)Oc1c(-c2ccccc2C)c(C)nc2cc(OC)c(Cl)cc12,EC50,Plasmodium falciparum [18],0.0631 µM
same,EC50,Plasmodium falciparum [19],0.0631 µM
CNCCOC(=O)OCOc1c(-c2ccc(C(F)(F)F)cc2)c(C)nc2cc(OC)c(Cl)cc12.Cl,Activity,Plasmodium berghei [15],75%
same,solubility,[2],> 5600 µM
same,Vd,[23],7.8 L/kg
same,Activity,Plasmodium berghei [22],96%
same,Tmax,[24],4 h
same,clearance,[25],0.696 L/h/kg
same,AUC,[26],8031 µmol·min/L
same,half-life,[27],7.7 h
same,Cmax,[28],12 µM
